Data published in ChEMBL document CHEMBL2040798, “One-pot synthesis of novel isoindoline-1,3-dione derivatives bearing 1,2,4-triazole moiety and their preliminary biological evaluation” (Eur J Med Chem, 2012).

How the values were obtained:
HepG2 [1] = test: Cytotoxicity against human HepG2 cells after 48 hrs by MTT assay; assay type: functional, cell-based; conditions: HepG2, 48 h
How it was run: (§1)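 MTT assay. Cells kept in DMEM with 10% FBS. HepG2 seeded at 1 × 10^4 cells/well; A549, PC-3M and MKN45 at 1.6 × 10^4 cells/well. Attachment 24 h at 37 °C. Compounds diluted in medium from 10 mM DMSO stocks; 0.1% DMSO served as negative control. Exposure 48 h at 37 °C, then MTT for 3 h. Formazan dissolved in DMSO and read at 570 nm. IC50 from a concentration series; mean of three independent experiments.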

[2] = Cytotoxicity against human PC3M cells after 48 hrs by MTT assay; assay type: functional, cell-based; conditions: PC-3M; how it was run: as §1
A549 [3] = test: Cytotoxicity against human A549 cells after 48 hrs by MTT assay; assay type: functional, cell-based; conditions: A549, 48 h; how it was run: as §1
MKN-45 = test: Cytotoxicity against human MKN45 cells after 48 hrs by MTT assay; assay type: functional, cell-based; conditions: MKN-45, 48 h; how it was run: as §1
Pyricularia grisea = test: Growth inhibition of Phyricularia oryzae Cav. at 150 mg/mL after 48 hrs by mycelium growth rate method; assay type: functional; set-up: dose or concentration left out as unconfirmed; conditions: read-out: GI
HepG2 [4] = test: Cell cycle arrest in human HepG2 cells assessed as S phase cells at 16 uM after 24 hrs by flow cytometry (reference value: 29.84%); assay type: functional
HepG2 [5] = test: Cell cycle arrest in human HepG2 cells assessed as G0/G1 phase cells at 4 uM after 24 hrs by flow cytometry (reference value: 54.65%); assay type: functional
HepG2 [6] = test: Cell cycle arrest in human HepG2 cells assessed as S phase cells at 8 uM after 24 hrs by flow cytometry (reference value: 29.84%); assay type: functional
HepG2 [7] = test: Ratio of Fluorouracil IC50 to compound IC50 for human HepG2 cells; assay type: functional
A549 [8] = test: Ratio of Fluorouracil IC50 to compound IC50 for human A549 cells; assay type: functional
HepG2 [9] = test: Cell cycle arrest in human HepG2 cells assessed as Sub-G0 phase cells at 4 uM after 24 hrs by flow cytometry (reference value: 2.48%); assay type: functional
HepG2 [10] = test: Cell cycle arrest in human HepG2 cells assessed as G2/M phase cells at 16 uM after 24 hrs by flow cytometry (reference value: 16.38%); assay type: functional
HepG2 [11] = test: Cell cycle arrest in human HepG2 cells assessed as S phase cells at 4 uM after 24 hrs by flow cytometry (reference value: 29.84%); assay type: functional
HepG2 [12] = test: Induction of apoptosis in human HepG2 cells after 24 hrs by flow cytometry; assay type: functional, cell-based
HepG2 [13] = test: Cell cycle arrest in human HepG2 cells assessed as G0/G1 phase cells at 16 uM after 24 hrs by flow cytometry (reference value: 54.65%); assay type: functional
HepG2 [14] = test: Cell cycle arrest in human HepG2 cells assessed as G2/M phase cells at 8 uM after 24 hrs by flow cytometry (reference value: 16.38%); assay type: functional
HepG2 [15] = test: Cell cycle arrest in human HepG2 cells assessed as Sub-G0 phase cells at 8 uM after 24 hrs by flow cytometry (reference value: 2.48%); assay type: functional
HepG2 [16] = test: Cell cycle arrest in human HepG2 cells assessed as Sub-G0 phase cells at 16 uM after 24 hrs by flow cytometry (reference value: 2.48%); assay type: functional
HepG2 [17] = test: Cell cycle arrest in human HepG2 cells assessed as G0/G1 phase cells at 8 uM after 24 hrs by flow cytometry (reference value: 54.65%); assay type: functional
HepG2 [18] = test: Cell cycle arrest in human HepG2 cells assessed as G2/M phase cells at 4 uM after 24 hrs by flow cytometry (reference value: 16.38%); assay type: functional

| Compound | IC50 (HepG2 [1]) [µM] | IC50 [2] [µM] | IC50 (A549 [3]) [µM] | IC50 (MKN-45) [µM] | inhibition of growth (Pyricularia grisea) [%] | other results |
| --- | --- | --- | --- | --- | --- | --- |
| CCc1nnc(SCc2ccccc2)n1N1C(=O)c2ccccc2C1=O | > 200 | > 200 | > 200 | > 200 | ≥ 50 |  |
| Cc1ccc(C(=O)CSc2nnc(C)n2N2C(=O)c3ccccc3C2=O)cc1 | > 200 | > 200 | > 200 | > 200 | ≥ 50 |  |
| CCc1nnc(SCC(=O)c2ccccc2)n1N1C(=O)c2ccccc2C1=O | > 200 | > 200 | > 200 | > 200 | < 50 |  |
| COc1cc(-c2nnc(SC)n2N2C(=O)c3ccccc3C2=O)cc(OC)c1OC | > 200 | > 200 | > 200 | > 200 | ≥ 50 |  |
| Cc1nnc(SCc2ccccc2)n1N1C(=O)c2ccccc2C1=O | > 200 | > 200 | > 200 | > 200 | < 50 |  |
| CCOC(=O)CSc1nnc(-c2cc(OC)c(OC)c(OC)c2)n1N1C(=O)c2ccccc2C1=O | > 200 | > 200 | > 200 | > 200 | < 50 |  |
| CCCc1nnc(SCc2ccccc2Cl)n1N1C(=O)c2ccccc2C1=O | > 200 | > 200 | > 200 | > 200 | < 50 |  |
| CCOC(=O)CSc1nnc(CC)n1N1C(=O)c2ccccc2C1=O | > 200 | > 200 | > 200 | > 200 | ≥ 50 |  |
| CCCc1nnc(SCC(=O)c2ccc(Cl)cc2)n1N1C(=O)c2ccccc2C1=O | > 200 | > 200 | > 200 | > 200 | < 50 |  |
| COc1cc(-c2nnc(SCC(=O)c3ccc(F)cc3)n2N2C(=O)c3ccccc3C2=O)cc(OC)c1OC | > 200 | > 200 | > 200 | 126 | < 50 |  |
| C=CCSc1nnc(-c2cc(OC)c(OC)c(OC)c2)n1N1C(=O)c2ccccc2C1=O | > 200 | > 200 | > 200 | > 200 | ≥ 60 |  |
| COc1cc(-c2nnc(SCc3ccccc3)n2N2C(=O)c3ccccc3C2=O)cc(OC)c1OC | > 200 | > 200 | > 200 | > 200 | < 50 |  |
| Cc1nnc(SCC(=O)c2ccc(Cl)cc2)n1N1C(=O)c2ccccc2C1=O | > 200 | > 200 | > 200 | > 200 | ≥ 60 |  |
| C=CCSc1nnc(CC)n1N1C(=O)c2ccccc2C1=O | > 200 | > 200 | > 200 | > 200 | < 50 |  |
| COc1cc(-c2nnc(SCC(=O)c3ccc(Cl)cc3)n2N2C(=O)c3ccccc3C2=O)cc(OC)c1OC | 22 | 20.7 | 9.03 | 26.6 | < 50 |  |
| COc1cc(-c2nnc(SCC(=O)c3ccc(C)cc3)n2N2C(=O)c3ccccc3C2=O)cc(OC)c1OC | 9.44 | 11.7 | 6.76 | 9.62 | < 50 | Activity (HepG2 [4]): 21.07%; Activity (HepG2 [5]): 40.73%; Activity (HepG2 [6]): 17.5%; Ratio IC50 (HepG2 [7]): 4; Ratio IC50 (A549 [8]): 4; Activity (HepG2 [9]): 15.05%; Activity (HepG2 [10]): 6.31%; Activity (HepG2 [11]): 25.41%; Activity (HepG2 [12]): Dose-dependent effect; Activity (HepG2 [13]): 36.7%; Activity (HepG2 [14]): 11.38%; Activity (HepG2 [15]): 29.22%; Activity (HepG2 [16]): 32.58%; Activity (HepG2 [17]): 37.45%; Activity (HepG2 [18]): 14.4% |
| CCCc1nnc(SCC(=O)c2ccc(C)cc2)n1N1C(=O)c2ccccc2C1=O | > 200 | > 200 | > 200 | > 200 | ≥ 80 |  |
| CCOC(=O)CSc1nnc(C)n1N1C(=O)c2ccccc2C1=O | > 200 | > 200 | > 200 | > 200 | < 50 |  |
| C#CCSc1nnc(CCC)n1N1C(=O)c2ccccc2C1=O | > 200 | > 200 | > 200 | > 200 | < 50 |  |
| O=c1[nH]cc(F)c(=O)[nH]1 [FLUOROURACIL] |  | 22.6 |  | 41.7 |  |  |

| Compound | IC50 (HepG2 [1]) [µM] | IC50 [2] [µM] | IC50 (A549 [3]) [µM] | IC50 (MKN-45) [µM] | inhibition of growth (Pyricularia grisea) [%] | other results |
| --- | --- | --- | --- | --- | --- | --- |
| CCCc1nnc(SC)n1N1C(=O)c2ccccc2C1=O | > 200 | > 200 | > 200 | > 200 | < 50 |  |
| COc1ccc(C(=O)CSc2nnc(-c3cc(OC)c(OC)c(OC)c3)n2N2C(=O)c3ccccc3C2=O)cc1 | 28.7 | 32.8 | 30 | 37.2 | < 50 |  |
| Cc1nnc(SCc2ccccc2Cl)n1N1C(=O)c2ccccc2C1=O | > 200 | > 200 | > 200 | > 200 | ≥ 60 |  |
| C#CCSc1nnc(C)n1N1C(=O)c2ccccc2C1=O | > 200 | > 200 | > 200 | > 200 | ≥ 60 |  |
| CCc1nnc(SCC(=O)c2ccc(C)cc2)n1N1C(=O)c2ccccc2C1=O | > 200 | > 200 | > 200 | > 200 | < 50 |  |
| COc1cc(-c2nnc(SCC(=O)c3ccc(Br)cc3)n2N2C(=O)c3ccccc3C2=O)cc(OC)c1OC | 27.7 | 22.6 | 16.1 | 22.3 | ≥ 60 |  |
| CCCc1nnc(SCC(=O)c2ccccc2)n1N1C(=O)c2ccccc2C1=O | > 200 | > 200 | > 200 | > 200 | < 50 |  |
| COc1cc(-c2nnc(SCc3ccccc3Cl)n2N2C(=O)c3ccccc3C2=O)cc(OC)c1OC | > 200 | > 200 | > 200 | > 200 | < 50 |  |
| COc1cc(-c2nnc(SCC(=O)c3ccccc3)n2N2C(=O)c3ccccc3C2=O)cc(OC)c1OC | 171 | > 200 | > 200 | > 200 | ≥ 60 |  |
| COc1cc(-c2nnc(SCC(=O)c3ccc(F)c(F)c3)n2N2C(=O)c3ccccc3C2=O)cc(OC)c1OC | > 200 | 163 | > 200 | > 200 | < 50 |  |
| COc1cc(-c2nnc(SCC(=O)c3ccccc3C)n2N2C(=O)c3ccccc3C2=O)cc(OC)c1OC | > 200 | > 200 | 144 | > 200 | < 50 |  |
| CCc1nnc(SC)n1N1C(=O)c2ccccc2C1=O | > 200 | > 200 | > 200 | > 200 | < 50 |  |
| C#CCSc1nnc(-c2cc(OC)c(OC)c(OC)c2)n1N1C(=O)c2ccccc2C1=O | > 200 | > 200 | > 200 | > 200 | < 50 |  |
| C#CCSc1nnc(CC)n1N1C(=O)c2ccccc2C1=O | > 200 | > 200 | > 200 | > 200 | ≥ 60 |  |
| CSc1nnc(C)n1N1C(=O)c2ccccc2C1=O | > 200 | > 200 | > 200 | > 200 | < 50 |  |
| CCCc1nnc(SCc2ccccc2)n1N1C(=O)c2ccccc2C1=O | > 200 | > 200 | > 200 | > 200 | < 50 |  |
| CC(C)(C)C(=O)C(Oc1ccc(Cl)cc1)n1cncn1 (stereo not drawn) [TRIADIMEFON] |  |  |  |  | ≥ 80 |  |
| C=CCSc1nnc(CCC)n1N1C(=O)c2ccccc2C1=O | > 200 | > 200 | > 200 | > 200 | < 50 |  |
| Cc1nnc(SCC(=O)c2ccccc2)n1N1C(=O)c2ccccc2C1=O | > 200 | > 200 | > 200 | > 200 | < 50 |  |
| CCc1nnc(SCC(=O)c2ccc(Cl)cc2)n1N1C(=O)c2ccccc2C1=O | > 200 | > 200 | > 200 | > 200 | < 50 |  |
